According to ChEMBL document CHEMBL1806413, “New C-23 modified of silybin and 2,3-dehydrosilybin: synthesis and preliminary evaluation of antioxidant properties” (Bioorg Med Chem Lett, 2011):
Active and inactive are the calls of the source. The calls are words filed in the database; no cut-off is given here.

Key:
[1] = tested on: Rat1; assay: Antioxidant activity in rat immortalized Rat1 cells assessed as inhibition of hydrogen peroxide-induced reactive oxygen species production by measuring conversion of 2',7'-dichlorofluorescin diacetate into 2',7'-dichlorofluorescein at 30 uM treated 48 hrs before H2O2 challenge measured after 15 mins by fluorescence assay; type: functional, cell-based
In short: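 Immortalized rat fibroblasts pre-treated 48 h with compound (30 μM), then exposed to 100 μM H2O2 for 15 min; intracellular ROS read as DCF fluorescence from DCFH-DA oxidation. Basal (no H2O2) levels also measured. Values expressed as % of fluorescence in untreated control cells (set at 100).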

[2] = tested on: Rat1; assay: Cytotoxicity against rat immortalized Rat1 cells after 48 hrs by MTT assay; type: cell-based; settings: for IC50: Rattus norvegicus, Rat1, 48 h; for Activity: rat, rat1, 48 h
[3] = tested on: Rat1; assay: Cytotoxicity against rat immortalized Rat1 cells assessed as reduction of cell viability at 30 uM after 48 hrs by MTT assay; type: cell-based; settings: rat1, 48 h
In short: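 Exponentially growing rat fibroblasts given compound at 30 μM; viability assessed by MTT test after 48 h.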

| Structure (SMILES) | inhibition [1] | IC50 [2] [µM] | Activity [2] | Activity [3] |
| --- | --- | --- | --- | --- |
| COc1cc(C2Oc3cc(-c4oc5cc(O)cc(O)c5c(=O)c4O)ccc3OC2CO)ccc1O (mixture of isomers) [DEHYDROSILYLBIN] | Active | 155 | Dose-dependent effect | Non-toxic |
| COc1cc(C2Oc3cc([C@H]4Oc5cc(O)cc(O)c5C(=O)[C@@H]4O)ccc3OC2CO)ccc1O (mixture of isomers) [SILIBININ] | Active | 162 | Dose-dependent effect | Non-toxic |
